One test relates to Breast cancer cell lines. Put plainly: NCI sixty cell panel, breast subpanel. The class given is cell-based. Conditions: Homo sapiens, read-out: pTGI Breast.
The test system of test [1] is sixty human tumor cell lines. In words: NCI sixty cell panel, mean of full panel. The class given is cell-based. The conditions noted are these: for GI50: read-out: pGI50 MG-MID (converted); for CC50: read-out: pLC50 MG-MID (converted); for IC (TGI): read-out: pTGI MG-MID.
The next test concerns Renal cancer cell lines. In words: NCI sixty cell panel, renal subpanel. The class given is cell-based. Conditions: Homo sapiens, read-out: pTGI Renal.
For the next test, the system named is Melanoma cell lines. Put plainly: NCI sixty cell panel, melanoma subpanel. In kind it is cell-based. Conditions: Homo sapiens, read-out: pTGI Melanoma.
The test system of test [2] is Ovarian cancer cell lines. Put plainly: NCI sixty cell panel, ovarian subpanel. The conditions noted are these: Homo sapiens, read-out: pTGI Ovarian. The class given is cell-based.
A further test concerns Colon cancer cell lines. Put plainly: NCI sixty cell panel, colon subpanel. In kind it is cell-based. Conditions: Homo sapiens, read-out: pTGI Colon.
Test [3] deals with panel of 36 human tumor cell lines. In words: Oncotest 36 cell line assay. In kind it is cell-based. The conditions noted are these: four days exposure. In a few lines:
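Panel of 36 lines: 24 derived from patient tumor xenografts passaged subcutaneously in nude mice, 12 commercial. Grown at 37°C, 5% CO2, in RPMI 1640 with 10% fetal calf serum and 0.1 mg/ml gentamicin. Test compound added one day after plating, at 5 concentrations, for four days. DNA content read by propidium iodide fluorescence. Three independent experiments, each in triplicate; IC70 values.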

Another test deals with C-erbB2. In words: Stability of C-erbB2 and β-actin in MCF-7 cells. The class given is cell-based, human. Conditions: Western blot. In short, it runs like this: (§1)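 MCF7 cells (1×10^6) seeded in six-well plates and grown overnight. Cycloheximide (100 µmol/L) given alone, with MG-132 (10 µmol/L), or with test compound for 8 and 16 h in total. Lysates Western blotted with polyclonal anti-BCA2 (1:800), monoclonal anti-β-actin (1:5000) and monoclonal anti-C-erbB2 (1:2000). Band mean grey value and integrated density expressed relative to control sample; protein levels normalised to β-actin.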

The test system of a further test is HL60 and HL60 ρ^0 cells. In words: 2-day MTT cell proliferation assay in HL60 and HL60ρ0 cells. Conditions: Homo sapiens, HL-60, 48 h, read-out: IC50 for cell proliferation. In kind it is cell-based. In short, it runs like this: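 Cells exposed to test compound for 48 h, then MTT reduction read as a measure of proliferation. IC50 for cell proliferation derived from the readings.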

Test [4] relates to PMET, B1647, HEL and M07e. In words: PMET inhibition in human leukemic cell lines B1647, HEL and M07e. The class given is cell-based. The conditions noted are these: read-out: PMET inhibition IC50. In a few lines: (§2)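 Plasma membrane electron transport assay: leukemic cells (10^5 per well in 0.1 ml) pretreated 30 min with test compound in DMSO (<0.1% final). WST-1 and mPMS then added (final 500 µM and 20 µM). WST-1 reduction followed in real time at 450 nm and expressed as % of control.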

For a further test, the system named is HL-60-TB leukemia. In words: Human tumor xenograft in nude mice. The class given is in vivo. The conditions noted are these: HL-60-TB leukemia xenograft in nude mice.
In test [5] the test system is leukemia cell lines HL-60, K562, MOLT-4, CCRF-CEM, RPMI-8226, SR. Put plainly: Hollow fiber assay. The class given is in vivo, human. The conditions noted are these: panel of six leukemia cell lines.
The subject of test [6] is plasma membrane electron transport (PMET), HL60 and HL60ρ^0 cells. Put plainly: PMET inhibition. The class given is cell-based, human. The conditions noted are these: at 200 µM, 30 min pretreatment. In short, it runs like this: as §2
The next test deals with Leukemia cell lines. In words: NCI sixty cell panel, leukemia subpanel. In kind it is cell-based. The conditions noted are these: Homo sapiens; for IC (TGI): read-out: pTGI Leukemia.
Test [7] has as its system Prostate cancer cell lines. Put plainly: cells. Conditions: Homo sapiens, read-out: pTGI Prostate. In kind it is cell-based.
For another test, the system named is BCA2. Put plainly: Analysis of BCA2 protein stability in MCF7 cells. In kind it is cell-based, human. The conditions noted are these: MCF-7 cells, in the presence of cycloheximide (CHX), 16 h. In short, it runs like this: as §1
Another test relates to CNS cancer cell lines. In words: cells. The conditions noted are these: Homo sapiens, read-out: pTGI CNS. The class given is cell-based.
In another test the test system is NSCLC cell lines. In words: NCI sixty cell panel, NSCLC subpanel. The class given is cell-based. Conditions: Homo sapiens, read-out: pTGI NSCLC.

SMILES strings stand for the structures. Where a name gives a salt, the structure may show the parent alone. Where a SMILES comes first, the peptide text is derived from it. The star is where a group is joined. Cbz = O=C(OCc1ccccc1)*

Regarding `O=C1Nc2ccccc2/C1=C\c1cccc(/C=C2/C(=O)Nc3ccccc32)n1` [Compound 3a], the IC (TGI) in the test with Breast cancer cell lines was 2 µM. Moreover, in [1], the GI50 is 0.457 µM and the CC50 was 14.1 µM. Besides, the IC (TGI) with Renal cancer cell lines was 1.62 µM.

For `O=C1Nc2cccc(Cl)c2/C1=C\c1cccc(/C=C2/C(=O)Nc3cccc(Cl)c32)n1` [Compound 3b], the figures for the IC (TGI) (in the test with Melanoma cell lines; in [2]; in the test on Colon cancer cell lines) were 3.16 µM, 2.82 µM and 5.01 µM, respectively. Moreover, the “mean IC70” value in [3] amounted to 0.35 µg/mL. In addition, in the test with C-erbB2, the “effects on β-actin or the oncogenic receptor C-erbB2” value is “No effects”. For the same compound, the IC50 in the test with HL60 and HL60 ρ^0 cells was in the range of 3 to 8 µM; in test [4], 15 to 30 µM. The GI50 in test [1] was 0.457 µM.

Turning to `O=C1Nc2ccc(Cl)cc2/C1=C\c1cccc(/C=C2/C(=O)Nc3ccc(Cl)cc32)n1` [Compound 3c], the IC50 with HL60 and HL60 ρ^0 cells was in the range of 3 to 8 µM. Moreover, in test [1], the GI50 is 1.07 µM, the CC50 was 16.2 µM and the IC (TGI) is 3.39 µM.

Regarding `COc1ccc2c(c1)/C(=C\c1cccc(/C=C3/C(=O)Nc4ccc(OC)cc43)n1)C(=O)N2` [Compound 3d], in the test with HL-60-TB leukemia, the “distal site antitumor activity in xenograft” value is reported as “did not show significant activity”. The IC (TGI) in the test with Melanoma cell lines was 3.98 µM. The “hollow fiber assay combined i.p. + s.c. score” value in [5] was found to be 22. Also, in [3], the “mean IC70” value was 0.56 µg/mL. For the same compound, in test [1], the GI50 was 1.2 µM, the CC50 is 39.8 µM and the IC (TGI) is 7.08 µM. In [4], the IC50 is 30 to 45 µM.

With `O=C1Nc2ccc(O)cc2/C1=C\c1cccc(/C=C2/C(=O)Nc3ccc(O)cc32)n1` [Compound 3e], in [1], the GI50 was 39.8 µM, the CC50 was 97.7 µM and the IC (TGI) was 87.1 µM. In addition, in test [4], the IC50 lay within 40 to 50 µM.

Regarding `O=C(O)CCC(=O)c1ccc2c(c1)/C(=C\c1cccc(/C=C3/C(=O)Nc4ccc(C(=O)CCC(=O)O)cc43)n1)C(=O)N2` [Compound 3f], in test [1], the GI50 was 75.9 µM and the IC (TGI) was 95.5 µM.

In the case of `CN(C)c1ccc2c(c1)/C(=C\c1cccc(/C=C3/C(=O)Nc4ccc(N(C)C)cc43)n1)C(=O)N2` [Compound 3g], in test [1], the GI50 was 5.37 µM, the CC50 is 91.2 µM and the IC (TGI) is 40.7 µM. In addition, the IC (TGI) in the test on Renal cancer cell lines is 50.1 µM. Besides, in test [6], the PMET inhibition result was “inactive”.

As to `O=C1Nc2ccc(F)cc2/C1=C\c1cccc(/C=C2/C(=O)Nc3ccc(F)cc32)n1` [Compound 3h], in test [2], the IC (TGI) is 25.1 µM. Moreover, in test [1], the GI50 is 3.24 µM, the CC50 is 60.3 µM and the IC (TGI) is 11.7 µM.

Turning to `O=C1Nc2ccc(C(=O)O)cc2/C1=C\c1cccc(/C=C2/C(=O)Nc3ccc(C(=O)O)cc32)n1` [Compound 3i], in [1], the CC50 was 89.1 µM and the IC (TGI) is 83.2 µM. Also, in test [6], the PMET inhibition entry is “inactive”.

For `O=C1Nc2ccc(Br)cc2/C1=C\c1cccc(/C=C2/C(=O)Nc3ccc(Br)cc32)n1` [Compound 3j], the IC (TGI) in test [2] is 25.7 µM. Moreover, in [1], the GI50 is 8.32 µM and the CC50 was 56.2 µM.

For the compound `O=C1Nc2ccc(S(=O)(=O)O)cc2/C1=C\c1cccc(/C=C2/C(=O)Nc3ccc(S(=O)(=O)O)cc32)n1` [Compound 3k], the GI50 in test [1] was 97.7 µM.

Consider `O=C1Nc2cc(Cl)ccc2/C1=C\c1cccc(/C=C2/C(=O)Nc3cc(Cl)ccc32)n1` [Compound 3l], for which, in test [1], the GI50 is 2.04 µM, the CC50 was 39.8 µM and the IC (TGI) was 8.71 µM.

As for `Cc1cc2c(cc1O)/C(=C\c1cccc(/C=C3/C(=O)Nc4cc(C)c(O)cc43)n1)C(=O)N2` [Compound 3m], in test [1], the GI50 was 69.2 µM and the IC (TGI) is 97.7 µM.

For `COc1cc2c(cc1C)NC(=O)/C2=C/c1cccc(/C=C2/C(=O)Nc3cc(C)c(OC)cc32)n1` [Compound 3n], in test [1], the GI50 is 51.3 µM and the IC (TGI) is 95.5 µM.

With `CN1C(=O)/C(=C/c2cccc(/C=C3/C(=O)N(C)c4ccccc43)n2)c2ccccc21` [Compound 3o], the IC (TGI) in the test with Leukemia cell lines is 15.8 µM. In addition, the IC (TGI) in test [7] was 39.8 µM. Also, in test [1], the GI50 was 8.13 µM, the CC50 is 49 µM and the IC (TGI) was 26.9 µM. For the same compound, the PMET inhibition entry in [6] is “inactive”.

Take `COc1ccc2c(c1)/C(=C\c1cccc(/C=C3/C(=O)N(C)c4ccc(OC)cc43)n1)C(=O)N2C` [Compound 3p]: the IC (TGI) in [2] is 31.6 µM; with Breast cancer cell lines, 20 µM; in [1] it was 12.3 µM. Besides, the GI50 was 1.17 µM with Leukemia cell lines (read-out: pGI50 Leukemia (converted)) and 1.74 µM in [1]. The CC50 in [1] was 43.7 µM.

Take `O=C1Nc2ccccc2/C1=c1/[nH]c(=O)/c(=C2/C(=O)Nc3ccccc32)[nH]c1=O` [Compound 7a]: in [1], the GI50 is 89.1 µM.

On to `CC(=O)n1c(=O)/c(=C/c2c[nH]c3ccccc23)n(C(C)=O)c(=O)/c1=C/c1c[nH]c2ccccc12` [Compound 8a], for which, in [1], the GI50 was 74.1 µM and the IC (TGI) was 91.2 µM. Also, the IC (TGI) with Renal cancer cell lines was 50.1 µM. Also, the PMET inhibition entry in test [6] is “inactive”.

Regarding `O=c1[nH]/c(=C\c2c[nH]c3ccccc23)c(=O)[nH]/c1=C\c1c[nH]c2ccccc12` [Compound 9a], in test [1], the GI50 was 81.3 µM. For the same compound, the PMET inhibition entry in test [6] was “inactive”.

For the compound `COc1ccc2[nH]cc(/C=c3\[nH]c(=O)/c(=C/c4c[nH]c5ccc(OC)cc45)[nH]c3=O)c2c1` [Compound 9b], in [1], the GI50 was 93.3 µM.

For `CC(C)C[C@@H](C=O)NC(=O)[C@H](CC(C)C)NC(=O)[C@H](CC(C)C)NC(=O)OCc1ccccc1` [MG-132, Z-Leu-Leu-Leu-al] (Cbz-Leu-Leu-Leu-aldehyde), the “increase of BCA2 protein compared to CHX treatment” value in the test with BCA2 was “more than 10 fold”.

With `CC[C@]1(O)C[C@H]2CN(CCc3c([nH]c4ccccc34)[C@@](C(=O)OC)(c3cc4c(cc3OC)N(C=O)[C@H]3[C@@](O)(C(=O)OC)[C@H](OC(C)=O)[C@]5(CC)C=CCN6CC[C@]43[C@@H]65)C2)C1` [Vincrist ine sulfate, reference compound], the IC (TGI) in the test with Melanoma cell lines was 7.94 µM; in test [2], 20 µM; in the test on Colon cancer cell lines, 3.98 µM; in the test on Leukemia cell lines, 15.8 µM; in test [7], 6.31 µM; in the test on Breast cancer cell lines, 7.94 µM. Also, the IC (TGI) in the test on CNS cancer cell lines is 6.31 µM; with NSCLC cell lines it was 15.8 µM; in test [1], 10 µM; in the test on Renal cancer cell lines, 20 µM. Also, in test [1], the GI50 was 0.2 µM.
